According to ChEMBL document CHEMBL1828561, “Identification of a potent and selective free fatty acid receptor 1 (FFA1/GPR40) agonist with favorable physicochemical and in vitro ADME properties” (J Med Chem, 2011):
The source made the active and inactive calls. No cut-off for these calls is given here.

Tests used:
1321-N1 [1] = assay: Selectivity for human FFA1 receptor expressed in human 1321N1 cells over 5HT3 receptor; type: cell-based
1321-N1 [2] = assay: Selectivity for human FFA1 receptor expressed in human 1321N1 cells over 5HT5a receptor; type: cell-based
1321-N1 [3] = assay: Selectivity for human FFA1 receptor expressed in human 1321N1 cells over 5HT6 receptor; type: cell-based
1321-N1 [4] = assay: Selectivity for human FFA1 receptor expressed in human 1321N1 cells over 5HT7 receptor; type: cell-based
1321-N1 [5] = assay: Selectivity for human FFA1 receptor expressed in human 1321N1 cells over sst receptor; type: cell-based
1321-N1 [6] = assay: Selectivity for human FFA1 receptor expressed in human 1321N1 cells over VPAC1 receptor; type: cell-based
1321-N1 [7] = assay: Selectivity for human FFA1 receptor expressed in human 1321N1 cells over Kv channel; type: cell-based
1321-N1 [8] = assay: Selectivity for human FFA1 receptor expressed in human 1321N1 cells over SKCa channel; type: cell-based
1321-N1 [9] = assay: Selectivity for human FFA1 receptor expressed in human 1321N1 cells over dopamine transporter; type: cell-based
[10] = Chemical stability of the compound in PBS at 37 degC for 12 days; type: physicochemical; conditions: read-out: Stability
Procedure, shortened: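 Stability followed in PBS at 37 °C over 12 days.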

Liver = assay: Metabolic stability in human liver S9 fraction; type: ADME, subcellular
CYP2C9 = CYP2C9 (Homo sapiens, UniProt P11712); assay: Inhibition of CYP2C9 at 10 uM; type: ADME
[11] = Inhibition of P-glycoprotein at 100 uM
Procedure, shortened: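 P-glycoprotein inhibition tested at 100 μM compound.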

[12] = Apparent permeability from apical to basolateral side of human Caco2/TC7 cells; type: ADME, cell-based; conditions: Caco-2
Procedure, shortened: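 Caco-2 TC7 monolayers, apical to basolateral transport at pH 6.5 apical/7.4 basolateral.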

[13] = biological target: T1, Free fatty acid receptor 1 (Homo sapiens, UniProt O14842); assay: Agonist activity at human FFA1 receptor expressed in human HEK293 assessed as accumulation of IP1 by time-resolved fluorescence assay; type: functional, cell-based
Procedure, shortened: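 Doxycycline-inducible FLAG-tagged human FFA1 in Flp-In T-Rex HEK293 cells, 100 000 cells/well (384-well). 20 min at 37 °C, then ligands in HBSS/10 mM HEPES/50 mM LiCl for 30 min. HTRF IP1 kit (d2 conjugate, Eu cryptate anti-IP1), 60 min at room temperature. 665/620 nm ratio expressed as ΔF%, normalized to maximal response at 10 μM of the reference agonist; n = 5.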

[14] = biological target: Free fatty acid receptor 1 (Rattus norvegicus) (UniProt Q8K3T4); assay: Agonist activity at FFA1 receptor in rat INS-1E cells assessed as movement of cellular constitiuent by DMR assay; type: functional, cell-based
Procedure, shortened: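 Label-free DMR on an Epic optical biosensor. Rat INS-1E cells, 30 000/well on fibronectin-coated 384-well sensor plates, cultured 20–24 h to confluence. Washed in HBSS/20 mM HEPES and equilibrated 1 h at 28 °C. Baseline read, compound added, wavelength shift (pm) monitored ≥5000 s. Antagonist line: 0.3 μM agonist with the FFA1 antagonist over a concentration range, pIC50 derived, n = 4.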

[15] = biological target: Free fatty acid receptor 1 (Rattus norvegicus) (UniProt Q8K3T4); assay: Agonist activity at FFA1 receptor in rat INS-1E cells assessed as increase in glucose-stimulated insulin production at 10 uM after 1 hr by radioimmunoassay in presence of 2.8 mM glucose; type: functional, cell-based
Procedure, shortened: (§1)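 Rat INS-1E cells seeded at 100 000 cells/mL in 24-well plates for 2 days. Incubated 1 h at 37 °C in pH 7.4 HEPES-bicarbonate saline with 1 mM CaCl2 and 0.5 g/L fatty-acid-free BSA plus test substance. Secreted insulin and acid-ethanol-extracted content measured by radioimmunoassay. Mean ± SE, n = 8.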

[16] = biological target: Free fatty acid receptor 1 (Rattus norvegicus) (UniProt Q8K3T4); assay: Agonist activity at FFA1 receptor in rat INS-1E cells assessed as increase in glucose-stimulated insulin production at 10 uM after 1 hr by radioimmunoassay in presence of 12 mM glucose; type: functional, cell-based; procedure, shortened: as §1
[17] = Octanol-water partition coefficient, log D of the compound at pH 7.4 by HPLC analysis; type: physicochemical
Procedure, shortened: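 Distribution between n-octanol and water (PBS), pH 7.4, determined experimentally.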

[18] = biological target: T1, Free fatty acid receptor 1; assay: Agonist activity at human FFA1 receptor expressed in human 1321N1 cells assessed as calcium mobilization by fluorescence spectrophotometry; type: functional, cell-based
[19] = biological target: T1, Free fatty acid receptor 1; assay: Agonist activity at human FFA1 receptor expressed in human 1321N1 cells assessed as calcium mobilization by fluorescence spectrophotometry relative to 10 uM TUG-20; type: functional, cell-based
Procedure, shortened: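 Human FFA1 stably expressed in 1321N1 cells kept under G418 selection, 30000–40000 cells/well. After 24 h, washed in Krebs-HEPES pH 7.4 and loaded 1 h at 37 °C with 1.5 μM Oregon Green 488 BAPTA-1/AM. Compound injected at 10-fold concentration at 37 °C; fluorescence ex 485/em 520 nm over 50 × 0.4 s. Efficacy as % of maximal response to 10 μM TUG-20.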

HEK293 [20] = assay: Selectivity for human FFA1 receptor expressed in human 1321N1 cells over human FFA2 receptor expressed in HEK293 cells at 10 uM; type: cell-based
HEK293 [21] = assay: Selectivity for human FFA1 receptor expressed in human 1321N1 cells over human FFA3 receptor expressed in HEK293 cells at 10 uM; type: cell-based
1321-N1 [22] = assay: Selectivity for human FFA1 receptor expressed in human 1321N1 cells over A2A receptor; type: cell-based
1321-N1 [23] = assay: Selectivity for human FFA1 receptor expressed in human 1321N1 cells over A3 receptor; type: cell-based
1321-N1 [24] = assay: Selectivity for human FFA1 receptor expressed in human 1321N1 cells over alpha1 receptor; type: cell-based
1321-N1 [25] = assay: Selectivity for human FFA1 receptor expressed in human 1321N1 cells over B2 receptor; type: cell-based
1321-N1 [26] = assay: Selectivity for human FFA1 receptor expressed in human 1321N1 cells over CB1 receptor; type: cell-based
1321-N1 [27] = assay: Selectivity for human FFA1 receptor expressed in human 1321N1 cells over GABA receptor; type: cell-based
1321-N1 [28] = assay: Selectivity for human FFA1 receptor expressed in human 1321N1 cells over GAL2 receptor; type: cell-based
1321-N1 [29] = assay: Selectivity for human FFA1 receptor expressed in human 1321N1 cells over CXCR2 receptor; type: cell-based
1321-N1 [30] = assay: Selectivity for human FFA1 receptor expressed in human 1321N1 cells over CCR1 receptor; type: cell-based
1321-N1 [31] = assay: Selectivity for human FFA1 receptor expressed in human 1321N1 cells over MC4 receptor; type: cell-based
1321-N1 [32] = assay: Selectivity for human FFA1 receptor expressed in human 1321N1 cells over MT1 receptor; type: cell-based
1321-N1 [33] = assay: Selectivity for human FFA1 receptor expressed in human 1321N1 cells over M1 receptor; type: cell-based
1321-N1 [34] = assay: Selectivity for human FFA1 receptor expressed in human 1321N1 cells over NK3 receptor; type: cell-based
1321-N1 [35] = assay: Selectivity for human FFA1 receptor expressed in human 1321N1 cells over Y1 receptor; type: cell-based
1321-N1 [36] = assay: Selectivity for human FFA1 receptor expressed in human 1321N1 cells over Y2 receptor; type: cell-based
1321-N1 [37] = assay: Selectivity for human FFA1 receptor expressed in human 1321N1 cells over NTS1 receptor; type: cell-based

T1 sequence (O14842 whole entry): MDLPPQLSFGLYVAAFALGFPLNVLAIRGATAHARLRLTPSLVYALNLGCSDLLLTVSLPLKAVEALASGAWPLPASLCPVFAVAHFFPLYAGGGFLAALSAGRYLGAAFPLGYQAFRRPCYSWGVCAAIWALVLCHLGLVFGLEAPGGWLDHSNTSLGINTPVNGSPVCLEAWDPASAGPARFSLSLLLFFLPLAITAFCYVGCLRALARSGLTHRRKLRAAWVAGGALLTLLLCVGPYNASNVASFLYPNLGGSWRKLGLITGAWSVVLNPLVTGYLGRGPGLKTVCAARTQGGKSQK
Free fatty acid receptor 1 (Rattus norvegicus), sequence (Q8K3T4 whole entry): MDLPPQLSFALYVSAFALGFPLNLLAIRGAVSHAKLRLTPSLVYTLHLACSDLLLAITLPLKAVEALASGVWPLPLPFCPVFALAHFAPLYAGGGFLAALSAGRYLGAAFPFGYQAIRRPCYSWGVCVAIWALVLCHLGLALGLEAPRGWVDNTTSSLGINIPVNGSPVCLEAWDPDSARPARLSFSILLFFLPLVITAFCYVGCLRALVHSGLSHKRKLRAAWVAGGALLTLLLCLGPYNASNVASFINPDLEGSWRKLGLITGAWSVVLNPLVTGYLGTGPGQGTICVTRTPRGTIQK
CYP2C9, sequence (P11712 whole entry): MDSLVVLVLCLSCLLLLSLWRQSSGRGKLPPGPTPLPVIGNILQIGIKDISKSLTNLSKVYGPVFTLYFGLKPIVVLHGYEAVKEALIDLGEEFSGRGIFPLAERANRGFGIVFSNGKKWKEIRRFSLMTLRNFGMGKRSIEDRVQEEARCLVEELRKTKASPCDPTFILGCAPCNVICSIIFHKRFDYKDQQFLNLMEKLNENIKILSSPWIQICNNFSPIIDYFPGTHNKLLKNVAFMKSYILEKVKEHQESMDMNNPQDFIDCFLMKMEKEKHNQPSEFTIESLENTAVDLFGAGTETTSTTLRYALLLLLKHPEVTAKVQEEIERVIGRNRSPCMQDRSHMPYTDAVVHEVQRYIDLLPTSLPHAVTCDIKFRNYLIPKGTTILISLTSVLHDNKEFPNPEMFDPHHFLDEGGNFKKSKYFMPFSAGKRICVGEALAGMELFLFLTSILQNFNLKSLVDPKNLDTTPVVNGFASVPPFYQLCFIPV

remaining at 288 h [10]: 99.9% | Stability (Liver): 97% | inhibition at 10 µM (CYP2C9): -4% | inhibition [11]: -1.9% | Papp A→B [12]: 1120 nm/s | Activity [13]: Active | Activity [14]: Active | Activity [15]: inactive | Activity [16]: 60% | logD [17]: 1.97 | EC50 [18]: 0.0407 µM | Efficacy [19]: 103%
SMILES: O=C(O)CCc1ccc(C#Cc2cc(Cl)nc(Cl)c2)cc1
Selectivity ratio (1321-N1 [1]): > 100 | Selectivity ratio (1321-N1 [2]): > 100 | Selectivity ratio (1321-N1 [3]): > 100 | Selectivity ratio (1321-N1 [4]): > 100 | Selectivity ratio (1321-N1 [5]): > 100 | Selectivity ratio (1321-N1 [6]): > 100 | Selectivity ratio (1321-N1 [7]): > 100 | Selectivity ratio (1321-N1 [8]): > 100 | Selectivity ratio (1321-N1 [9]): > 100 | Selectivity ratio (HEK293 [20]): > 100 | Selectivity ratio (HEK293 [21]): > 100 | Selectivity ratio (1321-N1 [22]): > 100 | Selectivity ratio (1321-N1 [23]): > 100 | Selectivity ratio (1321-N1 [24]): > 100 | Selectivity ratio (1321-N1 [25]): > 100 | Selectivity ratio (1321-N1 [26]): > 100 | Selectivity ratio (1321-N1 [27]): > 100 | Selectivity ratio (1321-N1 [28]): > 100 | Selectivity ratio (1321-N1 [29]): > 100 | Selectivity ratio (1321-N1 [30]): > 100 | Selectivity ratio (1321-N1 [31]): > 100 | Selectivity ratio (1321-N1 [32]): > 100 | Selectivity ratio (1321-N1 [33]): > 100 | Selectivity ratio (1321-N1 [34]): > 100 | Selectivity ratio (1321-N1 [35]): > 100 | Selectivity ratio (1321-N1 [36]): > 100 | Selectivity ratio (1321-N1 [37]): > 100
